The results in this text go back to ChEMBL document CHEMBL4699573, “Design, Synthesis, and Pharmacological Evaluation of Analogues Derived from the PLEV Tetrapeptide as Protein-Protein Interaction Modulators of Voltage-Gated Sodium Channel 1.6” (J Med Chem, 2020).

The test system of series [1] is HEK293. The experiment in a line: Modulation of recombinant human FGF141b (1 to 252 residues)-recombinant human Nav1.6 C-terminal tail (1763 to 1976 residues) protein-protein interaction expressed in HEK293 cells assessed as relative luminescence value at 50 uM measured at 2 mins interval for 20 mins by split-luciferase complementation assay relative to control. In kind it is cell-based. Conditions: time min 2-20. The essentials:
(§1)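 Double-stable HEK293 line expressing CLuc-FGF14 and CD4-Nav1.6-C-tail-NLuc, kept on G418 and puromycin. Cells seeded for 24 h, then given compound for 1 h in serum-free, phenol red-free DMEM/F12 with a final 0.5% DMSO: 50 μM for screening, 0.25–100 μM over eight concentrations for dose-response; n = 4. D-luciferin added and read every 2 min for 20 min at 37 °C. Peak luminescence expressed as percent of per-plate DMSO mean (n = 32). IC50 from four-parameter nonlinear fit. At least 3 experiments.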

Series [2] deals with HEK293. The experiment in a line: Inhibition of full-length Photinus pyralis luciferase transfected in HEK293 cells at 25 uM incubated for 1 hrs by split-luciferase complementation assay. The format is cell-based. The essentials:
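HEK293 cells transfected with full-length Photinus pyralis luciferase, then treated 1 h with 25 μM compound (n = 4) or 0.5% DMSO (n = 32). Luminescence read after D-luciferin addition, as in the LCA, normalized to per-plate DMSO controls. One-way ANOVA with Dunnett's test.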

Series [3] has as its system HEK293. The experiment in a line: Cytotoxicity against HEK293 cells assessed as reduction in cell viability measured after 18 hrs by celltiter-blue assay. The note with it: human, hek293, 18 h.
The target in series [4] is T1, Sodium channel protein type 8 subunit alpha (Homo sapiens, UniProt Q9UQD0). The experiment in a line: Binding affinity to human recombinant Nav1.6 C-terminal domain expressed in Escherichia coli BL21 assessed as dissociation constant by SPR analysis. The essentials:
(§2)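 Biacore T100 runs with FGF14 (17,896 RU) or Nav1.6 C-tail (6,800 RU) amine-coupled on CM5 at pH 5.5. Compounds at 0.195–200 μM in PBS, 0.005% Tween-20, 2% DMSO; 50 μL/min at 25 °C. 120 s association, 150 s dissociation, DMSO calibration, blank subtraction. Rates from a Langmuir 1:1 fit; KD averages the kinetic and steady-state values. At least duplicate experiments.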
Target sequence in this assay (Q9UQD0 whole entry, the tested form may be a part): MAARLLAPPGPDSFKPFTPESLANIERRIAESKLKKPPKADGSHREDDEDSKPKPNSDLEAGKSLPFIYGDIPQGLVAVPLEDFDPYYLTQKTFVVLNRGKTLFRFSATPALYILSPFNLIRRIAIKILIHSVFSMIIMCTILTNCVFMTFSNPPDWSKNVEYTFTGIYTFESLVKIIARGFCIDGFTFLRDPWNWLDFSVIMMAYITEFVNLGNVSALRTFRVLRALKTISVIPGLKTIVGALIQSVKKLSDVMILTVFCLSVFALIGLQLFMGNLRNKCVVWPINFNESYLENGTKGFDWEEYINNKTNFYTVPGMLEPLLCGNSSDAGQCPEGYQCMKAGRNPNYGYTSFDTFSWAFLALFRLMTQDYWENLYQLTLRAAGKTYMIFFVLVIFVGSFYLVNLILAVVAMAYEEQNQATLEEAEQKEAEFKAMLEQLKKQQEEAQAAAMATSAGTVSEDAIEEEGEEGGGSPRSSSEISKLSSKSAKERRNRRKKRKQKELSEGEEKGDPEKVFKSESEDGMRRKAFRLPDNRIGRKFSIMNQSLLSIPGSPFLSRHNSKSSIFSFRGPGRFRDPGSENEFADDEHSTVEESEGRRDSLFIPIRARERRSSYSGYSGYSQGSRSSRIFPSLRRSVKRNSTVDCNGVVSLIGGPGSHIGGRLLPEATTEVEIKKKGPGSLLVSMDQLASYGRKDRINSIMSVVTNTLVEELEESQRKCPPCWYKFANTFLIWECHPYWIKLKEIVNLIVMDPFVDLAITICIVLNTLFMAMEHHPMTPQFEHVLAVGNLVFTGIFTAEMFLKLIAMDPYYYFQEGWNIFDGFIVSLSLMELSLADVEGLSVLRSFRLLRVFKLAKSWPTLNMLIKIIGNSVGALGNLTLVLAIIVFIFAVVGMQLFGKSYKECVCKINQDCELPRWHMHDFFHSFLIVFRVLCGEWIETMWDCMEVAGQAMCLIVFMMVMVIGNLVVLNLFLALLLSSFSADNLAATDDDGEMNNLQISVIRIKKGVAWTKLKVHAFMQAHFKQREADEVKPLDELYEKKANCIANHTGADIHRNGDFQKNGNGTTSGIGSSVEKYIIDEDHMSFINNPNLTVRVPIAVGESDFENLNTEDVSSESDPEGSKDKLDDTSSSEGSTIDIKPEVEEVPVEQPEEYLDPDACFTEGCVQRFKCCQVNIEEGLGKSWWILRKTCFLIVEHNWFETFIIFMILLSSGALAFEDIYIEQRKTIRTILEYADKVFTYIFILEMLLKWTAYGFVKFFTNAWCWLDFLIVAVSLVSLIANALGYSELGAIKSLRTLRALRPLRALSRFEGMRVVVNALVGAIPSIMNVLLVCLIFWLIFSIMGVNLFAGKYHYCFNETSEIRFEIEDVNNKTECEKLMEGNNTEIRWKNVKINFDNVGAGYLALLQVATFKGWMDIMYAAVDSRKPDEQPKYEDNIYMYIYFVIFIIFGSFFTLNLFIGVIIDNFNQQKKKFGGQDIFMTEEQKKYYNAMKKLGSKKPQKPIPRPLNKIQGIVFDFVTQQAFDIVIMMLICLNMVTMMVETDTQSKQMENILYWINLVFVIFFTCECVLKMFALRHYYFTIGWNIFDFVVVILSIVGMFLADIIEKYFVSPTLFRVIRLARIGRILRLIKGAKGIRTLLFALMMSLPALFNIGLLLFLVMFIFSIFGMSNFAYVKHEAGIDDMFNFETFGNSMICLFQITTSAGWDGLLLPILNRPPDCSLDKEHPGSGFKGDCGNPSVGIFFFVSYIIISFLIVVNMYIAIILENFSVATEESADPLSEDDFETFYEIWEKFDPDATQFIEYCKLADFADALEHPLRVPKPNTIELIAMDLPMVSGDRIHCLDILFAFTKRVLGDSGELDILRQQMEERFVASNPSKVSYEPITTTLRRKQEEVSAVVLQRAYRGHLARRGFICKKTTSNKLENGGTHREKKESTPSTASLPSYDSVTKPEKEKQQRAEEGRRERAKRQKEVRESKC

Series [5] has as its target T1, Sodium channel protein type 8 subunit alpha. The experiment in a line: Binding affinity to human recombinant Nav1.6 C-terminal domain expressed in Escherichia coli BL21 assessed as assessed as induction of protein denaturation by measuring change in melting temperature at 10 uM by fluorescent dye based thermal shift assay. The note with it: filed as modulator, dose 50.0 µM.
Target sequence in this assay (Q9UQD0 whole entry, looked up, the tested form may be a part): as the sequence (Q9UQD0 whole entry, the tested form may be a part) above

The target in series [6] is T2, Fibroblast growth factor 14 (Homo sapiens) (UniProt Q92915).
T2 sequence (whole entry): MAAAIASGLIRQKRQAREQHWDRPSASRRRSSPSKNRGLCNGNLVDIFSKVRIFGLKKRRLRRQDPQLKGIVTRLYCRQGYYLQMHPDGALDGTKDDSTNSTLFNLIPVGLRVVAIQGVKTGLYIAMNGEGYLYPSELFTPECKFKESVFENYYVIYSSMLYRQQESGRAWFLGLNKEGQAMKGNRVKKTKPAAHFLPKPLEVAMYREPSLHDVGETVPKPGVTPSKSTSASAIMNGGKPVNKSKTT
The experiment in a line: Binding affinity to human recombinant FGF14 expressed in Escherichia coli BL21 assessed as assessed as induction of protein denaturation by measuring change in melting temperature at 50 uM by fluorescent dye based thermal shift assay. Conditions: filed as modulator.

Series [7] deals with T1, Sodium channel protein type 8 subunit alpha. The experiment in a line: Binding affinity to human recombinant Nav1.6 C-terminal domain expressed in Escherichia coli BL21 assessed as dissociation rate constant by SPR analysis. Conditions: filed as modulator. The essentials: as §2
Target sequence in this assay (Q9UQD0 whole entry, looked up, the tested form may be a part): as the sequence (Q9UQD0 whole entry, the tested form may be a part) above
Series [8] has as its system HEK293. The experiment in a line: Modulation of recombinant human FGF141b (1 to 252 residues)-recombinant human Nav1.6 C-terminal tail (1763 to 1976 residues) protein-protein interaction expressed in HEK293 cells measured at 2 mins interval for 20 mins by split-luciferase complementation assay relative to control. In kind it is cell-based. Conditions: filed as modulator, time min 2-20. In a few lines:
as §1

For series [9], the target named is T1, Sodium channel protein type 8 subunit alpha. The experiment in a line: Binding affinity to human recombinant Nav1.6 C-terminal domain expressed in Escherichia coli BL21 assessed as association rate constant by SPR analysis. Conditions: filed as modulator. The essentials: as §2
Target sequence in this assay (Q9UQD0 whole entry, looked up, the tested form may be a part): as the sequence (Q9UQD0 whole entry, the tested form may be a part) above
Series [10] is described as follows: Modulation of recombinant human FGF141b (1 to 252 residues)-recombinant human Nav1.6 C-terminal tail (1763 to 1976 residues) protein-protein interaction expressed in HEK293 cells measured at 2 mins interval for 20 mins by split-luciferase complementation assay. In kind it is cell-based. The essentials:
as §1

SMILES strings stand for the structures. The source made the active and inactive calls. The rule behind the calls is not given here. Starred links: 1 amine or outer side, 2 acyl side, 3 side chain; linkers in the order of their positions; H or OH if unused. Residues, ends and D or L forms follow the SMILES beside them. *: point of attachment. Benzenesulfonyl(4-F) = O=S(=O)(c1ccc(F)cc1)*; NH(1-Adamantyl) = C1C2CC3CC1CC(N*)(C2)C3; Cyclohexanecarbonyl = O=C(C1CCCCC1)*; Fmoc = O=C(OCC1c2ccccc2-c2ccccc21)*; Benzoyl(4-F) = O=C(c1ccc(F)cc1)*; Piperazinyl(4-Me) = CN1CCN(*)CC1; Decanoyl = CCCCCCCCCC(=O)*; Cbz = O=C(OCc1ccccc1)*; NHcHex = C1CCC(N*)CC1; CO = O=C([*:1])[*:2]; OtBu = CC(C)(C)O*; X3 = OC1CN(*)C1; OAll = C=CCO*

Turning to `CC(C)C[C@H](NC(=O)[C@@H]1CCCN1C(=O)OCc1ccccc1)C(=O)N[C@@H](CCC(=O)OC(C)(C)C)C(=O)N[C@H](C(=O)NC1CCCCC1)C(C)C` (Cbz-PLE(OtBu)V-NHcHex), the Activity in the series with HEK293 [1] stood at 117%.

On to `C=CCOC(=O)[C@@H](NC(=O)[C@H](CCC(=O)OC(C)(C)C)NC(=O)[C@H](CC(C)C)NC(=O)[C@@H]1CCCN1C(=O)OCc1ccccc1)C(C)C` (Cbz-PLE(OtBu)V-OAll), for which the inhibition entry with HEK293 [2] is “inactive”. Also, the Activity entry was “Non-Toxic” in the series on HEK293 [3] and 11.9% with HEK293 [1] (filed as modulator). Also, the Kd in [4] is above 200 µM. Besides, the ΔTm is -0.87 °C in series [5] and 0.67 °C in series [6]. Further, the K is 4.49 10^-3/s in series [7] and 2.57 10^5/M/s in series [9]. Further, the Efficacy in the series on HEK293 [8] was 90.7%. In addition, in [10], the IC50 is 15.4 µM.

As to `COC(=O)[C@@H](NC(=O)[C@H](CCC(=O)OC(C)(C)C)NC(=O)[C@H](CC(C)C)NC(=O)[C@@H]1CCCN1C(=O)OCc1ccccc1)C(C)C` (Cbz-PLE(OtBu)V-OMe), in the series with HEK293 [2], the inhibition result is “inactive”. Moreover, the Activity result in the series with HEK293 [3] is “Non-Toxic”; in the series with HEK293 [1] (filed as modulator), 39.8%. The Efficacy in the series on HEK293 [8] is 93.3%. In series [10], the IC50 amounted to 22.4 µM.

As for `CC(C)C[C@H](NC(=O)[C@@H]1CCCN1C(=O)OCc1ccccc1)C(=O)N[C@@H](CCC(=O)OC(C)(C)C)C(=O)N[C@H](C(=O)N1CC(O)C1)C(C)C` (Cbz-PLE(OtBu)V-X3), the Activity with HEK293 [1] is 112%.

As for `CC(C)C[C@H](NC(=O)[C@@H]1CCCN1C(=O)OCc1ccccc1)C(=O)N[C@@H](CCC(=O)OC(C)(C)C)C(=O)N[C@H](C(=O)NC12CC3CC(CC(C3)C1)C2)C(C)C` (Cbz-PLE(OtBu)V-{NH(1-Adamantyl)}), in the series on HEK293 [1], the Activity was found to be 81.5%.

With `CC(C)C[C@H](NC(=O)[C@@H]1CCCN1C(=O)OCc1ccccc1)C(=O)N[C@@H](CCC(=O)OC(C)(C)C)C(=O)N[C@H](C(=O)N1CCN(C)CC1)C(C)C` (Cbz-PLE(OtBu)V-{Piperazinyl(4-Me)}), in the series with HEK293 [1], the Activity is 54.2%.

For `CC(C)C[C@H](NC(=O)[C@@H]1CCCN1C(=O)C1CCCCC1)C(=O)N[C@@H](CCC(=O)OC(C)(C)C)C(=O)N[C@H](C(N)=O)C(C)C` (Cyclohexanecarbonyl-PLE(OtBu)V-NH2), the Activity with HEK293 [1] amounted to 104%.

For the compound `CCCCCCCCCC(=O)N1CCC[C@H]1C(=O)N[C@@H](CC(C)C)C(=O)N[C@@H](CCC(=O)OC(C)(C)C)C(=O)N[C@H](C(N)=O)C(C)C` (Decanoyl-PLE(OtBu)V-NH2), in the series with HEK293 [1], the Activity stood at 114%.

As for `COC(=O)[C@@H](NC(=O)[C@H](CCC(=O)OC(C)(C)C)NC(=O)[C@H](CC(C)C)NC(=O)[C@@H]1CCCN1C(=O)OCC1c2ccccc2-c2ccccc21)C(C)C` (Fmoc-PLE(OtBu)V-OMe), the Activity with HEK293 [1] came to 76.9%.

`CC(C)C[C@H](NC(=O)[C@@H]1CCCN1)C(=O)N[C@@H](CCC(=O)OC(C)(C)C)C(=O)N[C@H](C(N)=O)C(C)C` (H-PLE(OtBu)V-NH2): the Activity in the series with HEK293 [1] amounted to 114%.

As to `CC(C)C[C@H](NC(=O)[C@@H]1CCCN1S(=O)(=O)c1ccc(F)cc1)C(=O)N[C@@H](CCC(=O)OC(C)(C)C)C(=O)N[C@H](C(N)=O)C(C)C` ({Benzenesulfonyl(4-F)}-PLE(OtBu)V-NH2), the Activity in the series with HEK293 [1] was 86.4%.

As to `CC(C)C[C@H](NC(=O)[C@@H]1CCCN1C(=O)c1ccc(F)cc1)C(=O)N[C@@H](CCC(=O)OC(C)(C)C)C(=O)N[C@H](C(N)=O)C(C)C` ({Benzoyl(4-F)}-PLE(OtBu)V-NH2), the inhibition result with HEK293 [2] was “inactive”. Besides, in the series on HEK293 [3], the Activity result is “Non-Toxic”.

As to `CC(C)C[C@H](NC(=O)[C@@H]1CCCN1C(=O)NC12CC3CC(CC(C3)C1)C2)C(=O)N[C@@H](CCC(=O)OC(C)(C)C)C(=O)N[C@H](C(N)=O)C(C)C` ({NH(1-Adamantyl)-CO}-PLE(OtBu)V-NH2), the Activity with HEK293 [1] was determined as 83.5%.
